Measured values reported in ChEMBL document CHEMBL2331355, “Synthesis, structure activity relationship and mode of action of 3-substitutedphenyl-1-(2,2,8,8-tetramethyl-3,4,9,10-tetrahydro-2H,8H-pyrano[2,3-f]chromen-6-yl)-propenones as novel anticancer agents in human leukaemia HL-60 cells” (Eur J Med Chem, 2013).
Calls of active or inactive are those of the source. The calls are words filed in the database; no cut-off is given here.

Key:
[1] = system: Caco-2; assay: Growth inhibition of human Caco2 cells at 50 uM after 48 hrs by MTT assay; type: functional; conditions: Caco-2, 48 h, read-out: GI
In short: (§1)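 Single-concentration MTT screen at 50 µM over 48 h in 96-well plates. Compounds giving >50% inhibition were rescreened at 30 µM. OD read at 570 nm, reference 620 nm. Result expressed as % growth inhibition versus untreated control. Mitomycin C, adriamycin or 5-fluorouracil used as positive controls. Mean ± SD of three independent experiments.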

[2] = system: MDA-MB-435; assay: Growth inhibition of human MDA-MB-435 cells at 50 uM after 48 hrs by MTT assay; type: functional; conditions: MDA-MB-435, 48 h, read-out: GI; in short: as §1
[3] = system: MIA PaCa-2; assay: Growth inhibition of human MIAPaCa2 cells at 50 uM after 48 hrs by MTT assay; type: functional; conditions: MIA PaCa-2, 48 h, read-out: GI; in short: as §1
[4] = system: ASPC1; assay: Growth inhibition of human AsPC1 cells at 50 uM after 48 hrs by MTT assay; type: functional; conditions: ASPC1, 48 h, read-out: GI; in short: as §1
[5] = system: HL-60; assay: Growth inhibition of human HL60 cells at 50 uM after 48 hrs by MTT assay; type: functional; conditions: HL-60, 48 h, read-out: GI; in short: as §1
[6] = system: MCF7; assay: Growth inhibition of human MCF7 cells at 50 uM after 48 hrs by MTT assay; type: functional; conditions: MCF7, 48 h, read-out: GI; in short: as §1
[7] = system: PC-3; assay: Growth inhibition of human PC3 cells at 50 uM after 48 hrs by MTT assay; type: functional; conditions: PC-3, 48 h, read-out: GI; in short: as §1
[8] = system: HL-60; assay: Induction of apoptosis in human HL60 cells assessed as apoptotic bodies at 20 uM after 24 hrs by Hoechst 33258 staining; type: functional, cell-based
In short: (§2)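 HL-60 cells (1 × 10⁶/2 ml) treated 24 h at 15 and 20 µM, pelleted at 300 g and washed. Stained with Hoechst 33258, then examined under an inverted fluorescence microscope (10×, UV excitation) for nuclear condensation, blebbing and apoptotic bodies.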

[9] = system: HL-60; assay: Induction of apoptosis in human HL60 cells assessed as nuclear blebbing after 24 hrs by Hoechst 33258 staining; type: functional, cell-based; in short: as §2
[10] = system: HL-60; assay: Induction of apoptosis in human HL60 cells assessed as nuclear condensation after 24 hrs by Hoechst 33258 staining; type: functional, cell-based; in short: as §2
[11] = system: HL-60; assay: Induction of mitochondrial membrane potential loss in human HL60 cells at 20 uM after 24 hrs by rhodamine-123 staining method (reference value: 7%); type: functional
In short: (§3)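 HL-60 cells (1 × 10⁶/2 ml/well) treated 24 h at 15 or 20 µM, then incubated with rhodamine-123 (200 nM) for 40 min. Loss of dye uptake measured by flow cytometry. Camptothecin (4 µM, 6 h) as positive control. Representative of three experiments.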

[12] = system: HL-60; assay: Induction of mitochondrial membrane potential loss in human HL60 cells at 15 uM after 24 hrs by rhodamine-123 staining method (reference value: 7%); type: functional; in short: as §3
[13] = system: HL-60; assay: Induction of apoptosis in human HL60 cells assessed as DNA fragmentation at 20 uM after 24 hrs by SDS-PAGE analysis; type: functional, cell-based; conditions: in the assay text read “agarose gel electrophoresis” for “SDS-PAGE analysis”
In short: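 HL-60 cells (2 × 10⁶/3 ml/well) treated at 20 µM for 24 h. Lysed, then digested with RNase (400 µg/ml, 37 °C, 90 min) and proteinase K (200 µg/ml, 50 °C, 1 h). DNA extracted with phenol/chloroform/isoamyl alcohol and alcohol-precipitated. Run on 1.8% agarose gel at 70 V for 1 h, stained with ethidium bromide, and scored for laddering.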

[14] = system: HL-60; assay: Induction of apoptosis in human HL60 cells assessed as accumulation of sub-G0/G1 phase cells after 24 hrs by PI-staining based flow cytometric analysis; type: functional, cell-based
[15] = system: HL-60; assay: Cell cycle arrest in human HL60 cells assessed as G2/M phase cells at 20 uM after 24 hrs by PI staining-based flow cytometric analysis (reference value: 3%); type: functional
[16] = system: HL-60; assay: Cell cycle arrest in human HL60 cells assessed as G2/M phase cells at 15 uM after 24 hrs by PI staining-based flow cytometric analysis (reference value: 3%); type: functional
[17] = system: HL-60; assay: Cell cycle arrest in human HL60 cells assessed as G2/M phase cells at 10 uM after 24 hrs by PI staining-based flow cytometric analysis (reference value: 3%); type: functional
[18] = system: HL-60; assay: Cell cycle arrest in human HL60 cells assessed as G2/M phase cells at 5 uM after 24 hrs by PI staining-based flow cytometric analysis (reference value: 3%); type: functional
[19] = system: HL-60; assay: Cell cycle arrest in human HL60 cells assessed as S phase cells at 20 uM after 24 hrs by PI staining-based flow cytometric analysis (reference value: 49%); type: functional
[20] = system: HL-60; assay: Cell cycle arrest in human HL60 cells assessed as S phase cells at 15 uM after 24 hrs by PI staining-based flow cytometric analysis (reference value: 49%); type: functional
[21] = system: HL-60; assay: Cell cycle arrest in human HL60 cells assessed as S phase cells at 10 uM after 24 hrs by PI staining-based flow cytometric analysis (reference value: 49%); type: functional
[22] = system: HL-60; assay: Cell cycle arrest in human HL60 cells assessed as S phase cells at 5 uM after 24 hrs by PI staining-based flow cytometric analysis (reference value: 49%); type: functional
[23] = system: HL-60; assay: Cell cycle arrest in human HL60 cells assessed as accumulation of G0/G1 phase cells at 20 uM after 24 hrs by PI staining-based flow cytometric analysis (reference value: 48%); type: functional
[24] = system: HL-60; assay: Cell cycle arrest in human HL60 cells assessed as accumulation of G0/G1 phase cells at 15 uM after 24 hrs by PI staining-based flow cytometric analysis (reference value: 48%); type: functional
[25] = system: HL-60; assay: Cell cycle arrest in human HL60 cells assessed as accumulation of G0/G1 phase cells at 10 uM after 24 hrs by PI staining-based flow cytometric analysis (reference value: 48%); type: functional
[26] = system: HL-60; assay: Cell cycle arrest in human HL60 cells assessed as accumulation of G0/G1 phase cells at 5 uM after 24 hrs by PI staining-based flow cytometric analysis (reference value: 48%); type: functional
[27] = system: HL-60; assay: Induction of apoptosis in human HL60 cells at 20 uM after 24 hrs by PI-staining based flow cytometric analysis (reference value: 0.7 %); type: functional
[28] = system: HL-60; assay: Induction of apoptosis in human HL60 cells at 15 uM after 24 hrs by PI-staining based flow cytometric analysis (reference value: 0.7 %); type: functional
[29] = system: HL-60; assay: Induction of apoptosis in human HL60 cells at 10 uM after 24 hrs by PI-staining based flow cytometric analysis (reference value: 0.7 %); type: functional
[30] = system: HL-60; assay: Induction of apoptosis in human HL60 cells at 5 uM after 24 hrs by PI-staining based flow cytometric analysis (reference value: 0.7 %); type: functional
[31] = system: HL-60; assay: Cell cycle arrest in human HL60 cells assessed as decrease in G2/M phase cells after 24 hrs by PI staining-based flow cytometric analysis; type: functional
[32] = system: HL-60; assay: Cell cycle arrest in human HL60 cells assessed as decrease in S phase cells after 24 hrs by PI staining-based flow cytometric analysis; type: functional
[33] = system: HL-60; assay: Cell cycle arrest in human HL60 cells assessed as accumulation of G0/G1 phase cells after 24 hrs by PI staining-based flow cytometric analysis; type: functional
[34] = system: HL-60; assay: Cytotoxicity against human HL60 cells after 24 hrs by MTT assay; type: functional, cell-based; conditions: HL-60, 24 h
In short: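 HL-60 cells exposed 24 h to a range of concentrations, then MTT reduction measured. Untreated control OD taken as 100% viability; IC50 derived from the curve. Mean ± SD, n = 8 wells, three independent experiments.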

[35] = system: Caco-2; assay: Cytotoxicity against human Caco2 cells after 48 hrs by MTT assay; type: functional, cell-based; conditions: Caco-2, 48 h
In short: (§4)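 MTT assay in 96-well plates, 48 h exposure across 1–100 µM. OD read at 570 nm against a 620 nm reference. Untreated control OD taken as 100% viability. IC50 derived from the concentration–response curves. Mean ± SD, n = 8 wells, from three independent experiments.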

[36] = system: MIA PaCa-2; assay: Cytotoxicity against human MIAPaCa2 cells after 48 hrs by MTT assay; type: functional, cell-based; conditions: MIA PaCa-2, 48 h; in short: as §4
[37] = system: PC-3; assay: Cytotoxicity against human PC3 cells after 48 hrs by MTT assay; type: functional, cell-based; conditions: PC-3, 48 h; in short: as §4
[38] = system: Caco-2; assay: Growth inhibition of human Caco2 cells at 30 uM after 48 hrs by MTT assay; type: functional, cell-based; in short: as §1
[39] = system: MDA-MB-435; assay: Growth inhibition of human MDA-MB-435 cells at 30 uM after 48 hrs by MTT assay; type: functional, cell-based; in short: as §1
[40] = system: PC-3; assay: Growth inhibition of human PC3 cells at 30 uM after 48 hrs by MTT assay; type: functional, cell-based; in short: as §1
[41] = system: MCF7; assay: Growth inhibition of human MCF7 cells at 30 uM after 48 hrs by MTT assay; type: functional, cell-based; in short: as §1
[42] = system: HL-60; assay: Growth inhibition of human HL60 cells at 30 uM after 48 hrs by MTT assay; type: functional, cell-based; in short: as §1
[43] = system: ASPC1; assay: Growth inhibition of human AsPC1 cells at 30 uM after 48 hrs by MTT assay; type: functional, cell-based; in short: as §1
[44] = system: MIA PaCa-2; assay: Growth inhibition of human MIAPaCa2 cells at 30 uM after 48 hrs by MTT assay; type: functional, cell-based; in short: as §1

Work on COc1ccc(/C=C/C(=O)c2cc3c(c4c2OC(C)(C)CC4)OC(C)(C)CC3)cc1 yielded an inhibition of growth at 50 µM [1] of 16%, an inhibition of growth at 50 µM [2] of 53% and an inhibition of growth at 50 µM [3] of 30%. For the same molecule, the inhibition of growth at 50 µM [4] was 12%, the inhibition of growth at 50 µM [5] was 5% and the inhibition of growth at 50 µM [6] was 7%. The inhibition of growth at 50 µM [7] was 63%.

CC1(C)CCc2cc(C(=O)/C=C/c3ccc(C#N)cc3)c3c(c2O1)CCC(C)(C)O3 was tested, and the Activity [8] was “Active”, the Activity [9] was “Dose-dependent effect” and the Activity [10] was “Dose-dependent effect”. For the same molecule, the Activity [11] was 61%, the Activity [12] was 49% and the Activity [13] was “Active”. The Activity [14] was “Dose-dependent effect”, the Activity [15] was 3% and the Activity [16] was 4%. For the same molecule, the Activity [17] was 5%, the Activity [18] was 6% and the Activity [19] was 9%. The Activity [20] was 23%, the Activity [21] was 39% and the Activity [22] was 46%. The Activity [23] was 88%, the Activity [24] was 73% and the Activity [25] was 56%. For the same molecule, the Activity [26] was 48%, the Activity [27] was 71% and the Activity [28] was 31%. The Activity [29] was 11%, the Activity [30] was 1% and the Activity [31] was “Dose-dependent effect”. For the same molecule, the Activity [32] was “Dose-dependent effect”, the Activity [33] was “Dose-dependent effect” and the IC50 [34] was 16 µM. The IC50 [35] was 12 µM, the IC50 [36] was 12 µM and the IC50 [37] was 7 µM. The “growth inhibition (GI)” value [38] was “Active”, the “growth inhibition (GI)” value [39] was “Active” and the “growth inhibition (GI)” value [40] was “Active”. For the same molecule, the “growth inhibition (GI)” value [41] was “Active”, the “growth inhibition (GI)” value [42] was “Active” and the “growth inhibition (GI)” value [43] was “Active”. For the same molecule, the “growth inhibition (GI)” value [44] was “Active”, the inhibition of growth at 50 µM [1] was 93% and the inhibition of growth at 50 µM [2] was 88%. For the same molecule, the inhibition of growth at 50 µM [3] was 76%, the inhibition of growth at 50 µM [4] was 48% and the inhibition of growth at 50 µM [5] was 93%. It also gave an inhibition of growth at 50 µM [6] of 78% and an inhibition of growth at 50 µM [7] of 76%.

In the case of CC(=O)c1cc2c(c3c1OC(C)(C)CC3)OC(C)(C)CC2, the inhibition of growth at 50 µM [1] is reported as 20%, the inhibition of growth at 50 µM [2] is reported as 2% and the inhibition of growth at 50 µM [3] is reported as 25%. It also gave an inhibition of growth at 50 µM [4] of 5%, an inhibition of growth at 50 µM [5] of 25% and an inhibition of growth at 50 µM [6] of 18%. The inhibition of growth at 50 µM [7] was 19%.
